Results taken from ChEMBL document CHEMBL4184142, “A Naturally Occurring Isoform-Specific Probe for Highly Selective and Sensitive Detection of Human Cytochrome P450 3A5” (J Med Chem, 2017).

B1: Cytochrome P450 3A5 (Homo sapiens) (protein)
chain: MDLIPNLAVETWLLLAVSLVLLYLYGTRTHGLFKRLGIPGPTPLPLLGNVLSYRQGLWKFDTECYKKYGKMWGTYEGQLPVLAITDPDVIRTVLVKECYSVFTNRRSLGPVGFMKSAISLAEDEEWKRIRSLLSPTFTSGKLKEMFPIIAQYGDVLVRNLRREAEKGKPVTLKDIFGAYSMDVITGTSFGVNIDSLNNPQDPFVESTKKFLKFGFLDPLFLSIILFPFLTPVFEALNVSLFPKDTINFLSKSVNRMKKSRLNDKQKHRLDFLQLMIDSQNSKETESHKALSDLELAAQSIIFIFAGYETTSSVLSFTLYELATHPDVQQKLQKEIDAVLPNKAPPTYDAVVQMEYLDMVVNETLRLFPVAIRLERTCKKDVEINGVFIPKGSMVVIPTYALHHDPKYWTEPEEFRPERFSKKKDSIDPYIYTPFGTGPRNCIGMRFALMNMKLALIRVLQNFSFKPCKETQIPLKLDTQGLLQPEKPIVLKVDSRDGTLSGE

Experiments:
Cytochrome P450 3A5 [1] = target: T1, Cytochrome P450 3A5 (Homo sapiens, UniProt P20815); test: Substrate activity at CYP3A5 (unknown origin) assessed as enzyme-mediated compound turnover assessed per pmol protein at 10 uM; type: ADME
Cytochrome P450 3A4 [2] = target: T2, Cytochrome P450 3A4 (Homo sapiens, UniProt P08684); test: Substrate activity at CYP3A4 (unknown origin) assessed as enzyme-mediated compound turnover assessed per pmol protein at 10 uM; type: ADME
T2 sequence (P08684 whole entry): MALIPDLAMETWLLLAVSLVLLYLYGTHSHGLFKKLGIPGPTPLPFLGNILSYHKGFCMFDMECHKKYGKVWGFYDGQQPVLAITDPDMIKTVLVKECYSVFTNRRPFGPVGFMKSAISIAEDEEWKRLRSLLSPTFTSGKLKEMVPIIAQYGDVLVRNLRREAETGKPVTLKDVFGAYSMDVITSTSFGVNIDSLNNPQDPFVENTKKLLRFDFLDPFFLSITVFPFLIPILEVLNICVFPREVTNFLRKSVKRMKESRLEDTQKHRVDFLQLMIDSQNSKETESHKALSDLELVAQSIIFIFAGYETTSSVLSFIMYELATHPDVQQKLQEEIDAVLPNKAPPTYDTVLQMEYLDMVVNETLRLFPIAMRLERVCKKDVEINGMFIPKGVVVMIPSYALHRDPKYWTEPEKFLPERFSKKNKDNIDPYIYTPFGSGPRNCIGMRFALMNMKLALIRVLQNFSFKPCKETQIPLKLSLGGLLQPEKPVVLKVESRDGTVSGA

[3] = Drug metabolism in human liver microsomes assessed as Vmax for 2-O-demethylation; type: ADME, microsome
Outline: (§1)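 Pooled HLM at 0.4 mg/mL incubated 20 min at 37 °C with substrate at 2, 5, 10, 20, 50, 100, 200 μM. Buffer was 100 mM potassium phosphate pH 7.4 with an NADPH-generating system, methanol 1% (v/v) final, 3 min preincubation. Reaction stopped with ice-cold methanol; 2-O-demethylated metabolite read by UFLC-DAD. Apparent Km and Vmax from nonlinear regression; three experiments in duplicate.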

[4] = Drug metabolism in S9 fractions (unknown origin) assessed as benzoic acid (6R,7S)-2,6,10-trihydroxy-1,3,11,12-tetramethoxy-6,7-dimethyl-5,6,7,8-tetrahydro-dibenzo[a,c]cycloocten-5-yl ester formation in presence of UDP-glucuronic acid by UFLC-DAD analysis; type: ADME, subcellular, S9 fraction
[5] = Drug metabolism in human liver microsomes assessed as Km for 2-O-demethylation; type: ADME, microsome; outline: as §1
Cytochrome P450 3A5 [6] = target: T1, Cytochrome P450 3A5; test: Substrate activity at CYP3A5 in human HepG2 cell s9 fractions assessed as enzyme-mediated benzoic acid (6R,7S)-2,6,10-trihydroxy-1,3,11,12-tetramethoxy-6,7-dimethyl-5,6,7,8-tetrahydro-dibenzo[a,c]cycloocten-5-yl ester formation at 50 uM after 60 mins by LC-MS/MS analysis; type: ADME, S9 Fraction; conditions: s9, 1 h
Outline: (§2)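 HepG2 or Caco-2 cells grown to 90% confluence in 75 cm2 flasks, trypsinized, sonicated in ice-cold PBS. S9 taken as the 9000g 20-min supernatant, protein by BCA. Incubated with 50 μM substrate and NADPH-generating system, pH 7.4 phosphate, 37 °C for 60 min. Stopped with ice-cold methanol, then centrifuged.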

[7] = Intrinsic clearance in human liver microsomes assessed per mg liver microsome; type: ADME
Outline: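 HLM at 0.4 mg/mL, 20 min at 37 °C, in 100 mM potassium phosphate pH 7.4 with NADPH-generating system (1 mM NADP+, 10 mM glucose-6-phosphate, 1 unit/mL G6PDH, 4 mM MgCl2). Substrate at 2–200 μM, 1% methanol. Km and Vmax from nonlinear regression. CLint = Vmax/Km. Three experiments in duplicate, mean ± SD.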

Cytochrome P450 3A5 [8] = target: Cytochrome P450 3A5 (Homo sapiens, UniProt P20815, F210L); test: (§3) Substrate activity at full length CYP3A5 F210L mutant (unknown origin) expressed in […] assessed as enzyme-mediated benzoic acid (6R,7S)-2,6,10-trihydroxy-1,3,11,12-tetramethoxy-6,7-dimethyl-5,6,7,8-tetrahydro-dibenzo[a,c]cycloocten-5-yl ester formation after 60 mins in presence of NADPH by UFLC-DAD analysis relative to wild type CYP3A5; type: ADME, cell-based; conditions: s9, 1 h
Cytochrome P450 3A5 (Homo sapiens, UniProt P20815, F210L), sequence (P20815 whole entry F210L): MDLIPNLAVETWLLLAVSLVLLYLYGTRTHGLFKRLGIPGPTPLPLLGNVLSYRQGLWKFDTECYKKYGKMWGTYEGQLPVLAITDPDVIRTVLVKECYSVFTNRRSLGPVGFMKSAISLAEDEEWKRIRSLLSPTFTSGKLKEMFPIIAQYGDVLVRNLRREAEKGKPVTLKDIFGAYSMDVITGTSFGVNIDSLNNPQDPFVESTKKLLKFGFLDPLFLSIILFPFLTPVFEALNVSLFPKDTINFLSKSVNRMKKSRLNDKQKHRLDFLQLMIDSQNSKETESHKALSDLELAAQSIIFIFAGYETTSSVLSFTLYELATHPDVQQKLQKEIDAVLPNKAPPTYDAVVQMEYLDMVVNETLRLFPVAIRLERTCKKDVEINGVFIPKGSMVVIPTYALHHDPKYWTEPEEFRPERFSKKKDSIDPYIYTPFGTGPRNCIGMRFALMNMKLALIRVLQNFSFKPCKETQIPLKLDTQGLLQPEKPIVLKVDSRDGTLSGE
Outline: (§4)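 Full-length CYP3A4/CYP3A5 cDNA mutants transfected into COS-7 cells (4 μg plasmid per well). After 24 h, cells were sonicated and S9 fractions prepared (9000g supernatant). Incubation: 5 mg/mL S9 and 50 μM substrate in 100 mM potassium phosphate pH 7.4 with NADPH-generating system, 37 °C, 60 min. Stopped with methanol, metabolite quantified by UFLC-DAD.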

HepG2 = test: Cytotoxicity against human HepG2 cells at 300 uM by CCK-8 assay; type: cell-based; conditions: hepg2, 300 µM
Outline: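 HepG2 viability after exposure measured with CCK-8 kit. Cells grown in complete DMEM with 10% FCS.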

[9] = Drug metabolism in s9 fractions (unknown origin) assessed as benzoic acid (6R,7S)-2,6,10-trihydroxy-1,3,11,12-tetramethoxy-6,7-dimethyl-5,6,7,8-tetrahydro-dibenzo[a,c]cycloocten-5-yl ester formation in presence of 3'-phosphoadenosine-5'-phosphosulfate by UFLC-DAD analysis; type: ADME, subcellular, S9 fraction
[10] = Drug metabolism in s9 fractions (unknown origin) assessed as benzoic acid (6R,7S)-2,6,10-trihydroxy-1,3,11,12-tetramethoxy-6,7-dimethyl-5,6,7,8-tetrahydro-dibenzo[a,c]cycloocten-5-yl ester formation in presence of S-adenosyl-L-methionine by UFLC-DAD analysis; type: ADME, subcellular, S9 fraction
Cytochrome P450 3A5 [11] = target: T1, Cytochrome P450 3A5; test: Substrate activity at recombinant human CYP3A5 expressed in bactosomes assessed as intrinsic clearance by measuring ratio of Vmax/Km for 2-O-demethylation assessed per pmol protein; type: ADME; conditions: recombinant enzyme
Outline: (§5)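 Bactosome rhCYP3A4 (40 nM, 20 min) or rhCYP3A5 (20 nM, 5 min) incubated at 37 °C with substrate at 2–200 μM in 100 mM potassium phosphate pH 7.4 with NADPH-generating system, 1% methanol. Stopped with ice-cold methanol, demethylated metabolite quantified by UFLC-DAD. Km and Vmax from nonlinear regression; CLint = Vmax/Km. Three experiments in duplicate.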

[12] = Substrate activity at CYP450 in human liver microsomes with NADPH-generating system assessed as CYP-mediated benzoic acid (6R,7S)-2,6,10-trihydroxy-1,3,11,12-tetramethoxy-6,7-dimethyl-5,6,7,8-tetrahydro-dibenzo[a,c]cycloocten-5-yl ester formation at 5 uM after 25 mins in presence of CYP inhibitor ABT; type: ADME
Outline: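 Substrate at 5 μM in pooled HLM (0.2 mg protein/mL) with NADPH-generating system in 100 mM phosphate pH 7.4, 37 °C, with or without inhibitor: ketoconazole 1 μM for CYP3A. CYP3cide 1 μM and ABT 500 μM were preincubated with NADPH-generating system at 37 °C for 25 min. Metabolite quantified by UFLC-DAD. Three experiments in duplicate.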

Cytochrome P450 3A5 [13] = target: T1, Cytochrome P450 3A5; test: Substrate activity at CYP3A5 in human Caco2 cell s9 fractions assessed as enzyme-mediated benzoic acid (6R,7S)-2,6,10-trihydroxy-1,3,11,12-tetramethoxy-6,7-dimethyl-5,6,7,8-tetrahydro-dibenzo[a,c]cycloocten-5-yl ester formation at 50 uM after 60 mins by LC-MS/MS analysis; type: ADME, S9 Fraction; conditions: s9, 1 h; outline: as §2
Cytochrome P450 3A4 [14] = target: T2, Cytochrome P450 3A4; test: Substrate activity at recombinant human CYP3A4 expressed in bactosomes assessed as intrinsic clearance by measuring ratio of Vmax/Km for 2-O-demethylation assessed per pmol protein; type: ADME; conditions: recombinant enzyme; outline: as §5
Cytochrome P450 3A5 [15] = target: T1, Cytochrome P450 3A5; test: Substrate activity at CYP3A5 in human liver microsomes assessed as enzyme-mediated benzoic acid (6R,7S)-2,6,10-trihydroxy-1,3,11,12-tetramethoxy-6,7-dimethyl-5,6,7,8-tetrahydro-dibenzo[a,c]cycloocten-5-yl ester formation at 5 uM by LC-MS/MS analysis; type: ADME
Cytochrome P450 3A4 [16] = target: Cytochrome P450 3A4 (Homo sapiens, UniProt P08684, L210F); test: as §3, with “CYP3A4 L210F” for “CYP3A5 F210L”, “analysis” for “analysis relative to”, “CYP3A4” for “CYP3A5”; type: cell-based; conditions: 1 h; outline: as §4
Cytochrome P450 3A4 (Homo sapiens, UniProt P08684, L210F), sequence (P08684 2-503 L210F limits assumed): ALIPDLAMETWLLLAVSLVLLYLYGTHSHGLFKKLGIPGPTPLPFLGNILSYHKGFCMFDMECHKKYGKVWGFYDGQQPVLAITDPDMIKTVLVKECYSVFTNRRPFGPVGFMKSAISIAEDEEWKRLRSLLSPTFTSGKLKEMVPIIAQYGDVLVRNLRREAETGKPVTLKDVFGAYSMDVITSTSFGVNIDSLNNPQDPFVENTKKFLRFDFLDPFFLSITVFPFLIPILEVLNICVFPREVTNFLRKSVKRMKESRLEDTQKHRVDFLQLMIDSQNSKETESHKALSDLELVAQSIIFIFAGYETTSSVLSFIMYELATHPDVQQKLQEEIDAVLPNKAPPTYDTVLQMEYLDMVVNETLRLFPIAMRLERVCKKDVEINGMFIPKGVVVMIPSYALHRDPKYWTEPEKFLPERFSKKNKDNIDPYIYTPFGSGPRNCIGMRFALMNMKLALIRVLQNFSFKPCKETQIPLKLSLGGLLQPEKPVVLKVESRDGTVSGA

[17] = substrate: COc1cc2c(c(OC)c1OC)-c1c(cc(O)c(OC)c1OC)C[C@H](C)[C@](C)(O)[C@H]2OC(=O)c1ccccc1; test: Substrate activity at recombinant human CYP3A5 expressed in bactosomes assessed as Km for 2-O-demethylation after 5 mins by Eadie-Hofstee plot method; type: ADME
Outline: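 Bactosome rhCYP3A5 (20 nM, coexpressed with human NADPH-P450 reductase) incubated 5 min at 37 °C with substrate 2–200 μM in 100 mM potassium phosphate pH 7.4 with NADPH-generating system, final methanol 1%. Reaction stopped with ice-cold methanol. Metabolite measured by UFLC-DAD. Apparent Km from nonlinear regression, plotted as Eadie–Hofstee. Three independent experiments in duplicate, mean ± SD.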

| Molecule | Drug metabolism (Cytochrome P450 3A5 [1]) | Drug metabolism (Cytochrome P450 3A4 [2]) | further results |
| --- | --- | --- | --- |
| COc1cc2c(c(OC)c1OC)-c1c(cc3c(c1OC)OCO3)C(OC(=O)c1ccccc1)[C@](C)(O)[C@@H](C)C2 (stereo partly specified) | 1 to 3 pmol/min | 4 to 9 pmol/min | – |
| COc1cc2c(c(OC)c1OC)-c1c(cc(OC)c(OC)c1OC)C[C@](C)(O)[C@@H](C)C2 [SCHIZANDRIN] | 1 to 3 pmol/min | >= 30 pmol/min | – |
| COc1c(O)cc2c(c1OC)-c1c(cc(O)c(OC)c1OC)C(O)[C@@H](C)[C@@H](C)C2 (stereo partly specified) | 1 to 3 pmol/min | 4 to 9 pmol/min | – |
| COc1cc2c(c(OC)c1OC)-c1c(cc3c(c1OC)OCO3)C[C@H](C)[C@@](C)(O)C2 [BESIGOMSIN] | 1 to 3 pmol/min | 10 to 15 pmol/min | – |
| COc1cc2c(c(OC)c1OC)-c1c(cc(O)c(OC)c1OC)C[C@H](C)[C@](C)(O)[C@H]2OC(=O)c1ccccc1 | >= 30 pmol/min | 1 to 3 pmol/min | Vmax [3]: 248.5 pmol/min/mg; Drug metabolism [4]: Metabolite_Notdetected; Km [5]: 4.95 µM; Drug metabolism (Cytochrome P450 3A5 [6]): Metabolite_Detected; microsomal CLint [7]: 50.2 µL/min/mg; fold change (FC) (Cytochrome P450 3A5 [8]): 2.1; Activity (HepG2): Non-Toxic; Drug metabolism [9]: Metabolite_Notdetected; Drug metabolism [10]: Metabolite_Notdetected; Ratio (Cytochrome P450 3A5 [11]): 10.7 µL/min/pmol; Drug metabolism [12]: Metabolite_Notdetected; Drug metabolism (Cytochrome P450 3A5 [13]): Metabolite_Detected; Ratio (Cytochrome P450 3A4 [14]): 0.46 µL/min/pmol; Drug metabolism (Cytochrome P450 3A5 [15]): 23.2 to 159 pmol/min/mg; fold change (FC) (Cytochrome P450 3A4 [16]): 2.6 |
| COc1cc2c(c(OC)c1OC)-c1c(cc3c(c1OC)OCO3)C[C@H](C)[C@@](C)(O)C2O (stereo partly specified) | 1 to 3 pmol/min | 4 to 9 pmol/min | – |
| COc1cc2c(c(OC)c1OC)-c1c(cc3c(c1OC)OCO3)C[C@H](C)[C@@](C)(O)C2OC(=O)c1ccccc1 (stereo partly specified) | Metabolite_Notdetected | Metabolite_Notdetected | – |
| COc1cc2c(c(O)c1OC)-c1c(cc(OC)c(OC)c1OC)C[C@H](C)[C@H](C)C2 | 4 to 9 pmol/min | 10 to 15 pmol/min | – |
| C/C=C(/C)C(=O)OC1c2cc(OC)c(OC)c(OC)c2-c2c(cc3c(c2OC)OCO3)C[C@H](C)[C@@]1(C)O (stereo partly specified) | Metabolite_Notdetected | Metabolite_Notdetected | – |
| COc1c2c(cc3c1-c1c(cc4c(c1OC)OCO4)C[C@H](C)[C@H](C)C3)OCO2 [SCHISANDRIN C] | Metabolite_Notdetected | Metabolite_Notdetected | – |
| COc1cc2c(c(OC)c1OC)-c1c(cc3c(c1OC)OCO3)C[C@H](C)[C@H](C)C2 [WUWEIZISU B] | Metabolite_Notdetected | Metabolite_Notdetected | – |
| COc1cc2c(c(OC)c1OC)-c1c(cc(OC)c(OC)c1OC)C[C@H](C)[C@H](C)C2 [SCHISANDRIN A] | 10 to 15 pmol/min | 16 to 29 pmol/min | – |
| B1 | – | – | Km [17]: 5.9 µM; Vmax [17]: 6.34e-05 µmol/min |
